A short description of the data set: Toxicity liver stage against HepG2, at 10uM. It counts as cell-based. Also noted: test concentration 10 uM, cell line HepG2-A16-CD81EGFP. Conditions: human, HepG2-A16-CD81EGFP cells; read-out: INHIBITION
Summed up:
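Uninfected HepG2-A16-CD81EGFP cells, 3 × 10^3 per well, 1536-well, plated on prespotted compound at 10 μM final, parasite-free screening media added to match infected plates; puromycin 10 μM positive, DMSO 0.5% negative; run in parallel with 48 h PbLuc assay at 37 °C, 5% CO2; viability by CellTiter-Glo luminescence, normalized to controls.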
Turning to `Fc1ccccc1Sc1ccccc1CNC1=NCCN1`, the cytotoxicity at 10 µM amounted to 12.5%.
The value for `Cn1c(CN2CCCCC2)cc(=O)c(O)c1CN1CCCCC1` was -2.34%; that for `COC(=O)c1ccc(C2SC(C)=Nc3c2c(=O)[nH]n3C2CCCC2)cc1` (stereo not given) was 6.84%; that for `CN1CCCC(C(=O)N2CCC(Oc3ccc(C#N)cn3)CC2)C1` (stereo not given) was -5.6%.
Take `CCS(=O)(=O)NCc1nc(C)cc(N2CCCCC2)n1`: the cytotoxicity at 10 µM was 6.79%.
In the case of `CC1N(CC2CC2)C(=O)COC12CCN(C(=O)c1cccs1)CC2` (stereo not given), the cytotoxicity at 10 µM was -3.64%.
Regarding `CN(C)c1ccc2c(c1)CN(C(=O)c1c[nH]cn1)C2c1cnco1` (stereo not given), the cytotoxicity at 10 µM was -0.234%.
On to `O=C(c1cc[nH]n1)N1CC[C@@H]2CN(Cc3cccnc3)S(=O)(=O)[C@@H]2CC1`, for which the cytotoxicity at 10 µM turned out to be 12.7%.
With `Cc1noc(C)c1CN1C[C@@H](OCC(=O)N(C)C)[C@H]2OCCC[C@H]21`, the cytotoxicity at 10 µM was found to be 12.1%.
`Cc1cc(C)nc(N2CCC(c3ccnc(N(C)C)n3)CC2)n1`: the cytotoxicity at 10 µM turned out to be 21.1%.
Turning to `CN(C)c1nccc(C2CCN(c3ncccn3)CC2)n1`, the cytotoxicity at 10 µM turned out to be 0.59%.
`c1cc(CNc2ncc(-c3cnccn3)c(C3CC3)n2)ccn1`: the cytotoxicity at 10 µM turned out to be 24%.
On to `CCn1ccc(-c2cc(NCCCOc3cccc(C)c3)nc(C)n2)n1`, for which the cytotoxicity at 10 µM was -5.65%.
With `O=C(NC1CC1)C1(Cc2ccccc2-c2ccncc2)CCOCC1`, the cytotoxicity at 10 µM was -3.83%.
As for `Cc1ncsc1-c1nnc(C2CCN(Cc3ccc(Cl)cc3)CC2)o1`, the figure is -4.41%; as for `c1nc2c(c(NC3CCc4ncnn4C3)n1)CCC2` (stereo not given), -40.7%; as for `Cc1noc(C2CCCN(C(=O)c3scnc3Cl)C2)n1` (stereo not given), 17.2%.
The value for `O=C(NC1CCN(CC2CC2)C1)N1CCC(OC2CCCCC2)CC1` (stereo not given) was 4.75%.
Turning to `COc1ccc(CNCc2cc(Br)c3c(c2)OCO3)cc1`, the cytotoxicity at 10 µM is 12.1%.
As to `Cc1nn(C)c(C)c1S(=O)(=O)NCC1(C(N)=O)CCOCC1`, the cytotoxicity at 10 µM was determined as 14.9%.
For the compound `c1cc2c(cc1CSCc1noc(C3CC3)n1)OCCO2`, the cytotoxicity at 10 µM was 10.4%.
Take `COc1cc(CNCCn2cc(C)cn2)c2c(c1)CC(C)O2` (stereo not given): the cytotoxicity at 10 µM worked out at 19.1%.
For the compound `COc1cc(CNCCn2cccn2)c2c(c1)CC(C)O2` (stereo not given), the cytotoxicity at 10 µM stood at 13.7%.
Take `CC(NC(=O)COc1cccc[n+]1[O-])C1CC1` (stereo not given): the cytotoxicity at 10 µM was -6.66%.
In the case of `O=C(Nc1ccc(Cl)cn1)C1CCCN(CCc2ccncc2)C1` (stereo not given), the cytotoxicity at 10 µM is -8.87%.
For the compound `Cc1ccc(NC(=O)NCC2(N3CCOCC3)CCSC2)c(C)c1` (stereo not given), the cytotoxicity at 10 µM stood at 1.15%.
For the compound `Cc1ccc(CC(=O)NC(C)C(=O)N2CCS(=O)(=O)CC2)s1` (stereo not given), the cytotoxicity at 10 µM is 11.2%.
As to `CCOCCN1CCN(Cc2nnc(C3CC3)o2)CC1C` (stereo not given), the cytotoxicity at 10 µM was determined as 12.9%.
Regarding `CCc1noc(C(C)N(C)CC(=O)Nc2ccc(Br)cc2C)n1` (stereo not given), the cytotoxicity at 10 µM is 19.6%.
For `CCOc1cc(CN(C)CCCC#N)ccc1OC(F)F`, the cytotoxicity at 10 µM was -10.3%.
With `Cc1noc(CN2CC=C(c3c[nH]c4ncccc34)CC2)n1`, the cytotoxicity at 10 µM is 44.7%.
For the compound `CC(NCc1cnc(C2CCC2)s1)c1cccc(-n2cccn2)c1` (stereo not given), the cytotoxicity at 10 µM worked out at 2.34%.
The value for `COc1cc(NCc2ncc[nH]2)ccc1Br` was 11.2%; that for `CC(=O)N(CCc1nc(-c2cc(C(N)=O)oc2C)cs1)C(C)C` was 0.988%.
For `Cc1cnn(CC2CCCN2c2ncnc3ccccc23)c1` (stereo not given), the cytotoxicity at 10 µM stood at 46.8%.
As to `NC(=O)CCSc1ccccc1NCc1ccc(Cl)s1`, the cytotoxicity at 10 µM came out at 7.74%.
On to `c1ccc(CNc2ccccc2N2CCCC2)nc1`, for which the cytotoxicity at 10 µM was found to be 10.9%.
In the case of `CN(Cc1cnccn1)S(=O)(=O)c1ccc(C(F)(F)F)nc1`, the cytotoxicity at 10 µM is -9.77%.
Consider `CCCN(C)CC1CCN(c2ccc(Br)c(C)n2)C1` (stereo not given), for which the cytotoxicity at 10 µM amounted to 14.8%.
Take `Cc1cc(C2CCCN(CC(=O)Nc3nc4c(s3)CCC4)C2)n[nH]1` (stereo not given): the cytotoxicity at 10 µM was -44.2%.
With `Cc1ccc(CN2C[C@H](NC(=O)c3nccn3C)[C@H]3OCCC[C@H]32)o1`, the cytotoxicity at 10 µM is -85%.
With `O=C(NCC1CC1)c1cc2c(s1)CCN2c1ncccn1`, the cytotoxicity at 10 µM is -101%.
Take `Cc1ccc(CN2CCCC3(CCN(Cc4ccc(C)o4)C3)C2)o1` (stereo not given): the cytotoxicity at 10 µM is -107%.
As for `CC1=N[C@@]2(CC[C@@H]3CN(C(=O)NCc4cccc(F)c4)C[C@@H]32)C(=O)N1`, the figure is -73.4%; as for `CN1CCN(Cc2noc(CCc3nc(-c4ccccc4)no3)n2)CC1`, 6.41%; as for `CSCC[C@@H](CO)Nc1ccc(-c2nc(-c3ccccc3F)no2)cn1`, 9.74%.
For `O=C1O[C@@H]2CN(c3ccncc3)C[C@@H]2N1CCCc1ccc(F)cc1`, the cytotoxicity at 10 µM was -3.73%.
For `CCOC(=O)c1ccc(N2CCN(Cc3c(C)nn(C)c3Cl)CC2)nc1`, the cytotoxicity at 10 µM was found to be 20.5%.
Consider `Cc1nc(NCc2noc(C3CCCO3)n2)c2sccc2n1` (stereo not given), for which the cytotoxicity at 10 µM is 50.2%.
As to `O=C(NCc1cccnc1N1CCCC(O)C1)c1ccsc1` (stereo not given), the cytotoxicity at 10 µM is 14.3%.
As for `Cc1nc(CNCc2cccnc2Oc2ccc(C)c(F)c2F)c[nH]1`, the cytotoxicity at 10 µM was 6.87%.
As for `FC(F)Oc1ccccc1CN1CCCC(c2nccn2CC2CC2)C1` (stereo not given), the figure is 6.64%; as for `C[C@H](c1ccc(F)cc1)n1c(C2CCN(C)CC2)n[nH]c1=O`, 9.93%.
As for `CCN1CCCC(CN(C)c2nccc(-c3ccc(C)nc3C)n2)C1` (stereo not given), the figure is -13.5%.
In the case of `CC(C)[C@H]1CN(c2ccncc2)C[C@@H]1NS(=O)(=O)N(C)C`, the cytotoxicity at 10 µM turned out to be 4.56%.
Take `O=C(c1scc2c1OCCO2)N1CCOC(CCc2ccccc2)C1` (stereo not given): the cytotoxicity at 10 µM stood at 10.5%.
Turning to `CN(C)C1CCN(c2cc(-c3ccccc3)nc3ccnn23)C1` (stereo not given), the cytotoxicity at 10 µM was -53.5%.
In the case of `CN(C)C(=O)CN1CCCN(CC2CCOc3ccccc3C2)CC1` (stereo not given), the cytotoxicity at 10 µM was -3.42%.
For `Cn1cnnc1CC1CCN(Cc2nn(C)c3cccc(Cl)c23)CC1`, the cytotoxicity at 10 µM is -1.62%.
As for `COC[C@]1(O)CCN(C(=O)c2ccc(CN(C)C)o2)CC1(C)C`, the figure is 4.35%; as for `Cc1nn(C)cc1-c1ccnc(N(C)Cc2cnn(C)c2)n1`, 19.9%.
`CN(Cc1cccc(OCCO)c1)Cc1cccc2ncccc12`: the cytotoxicity at 10 µM is 26%.
As to `Cc1cccc2sc(NC(=O)CN3CCCC(O)(CO)C3)nc12` (stereo not given), the cytotoxicity at 10 µM came out at 16.9%.
On to `Cc1[nH]c2c(C)ccc(C)c2c1CC(=O)NCC(O)c1cccnc1` (stereo not given), for which the cytotoxicity at 10 µM is -2.11%.
Consider `CCCN(CC)C(=O)c1cc(Cn2c(C)nc3ccccc32)[nH]n1`, for which the cytotoxicity at 10 µM is 36.7%.
`CSCc1ccc(N2CCC(C(O)Cc3ccccc3)CC2)nc1` (stereo not given): the cytotoxicity at 10 µM turned out to be 2.45%.
In the case of `CC1(C)CN(C(=O)c2ncc(F)cc2F)CCC1(O)CN1CCOCC1` (stereo not given), the cytotoxicity at 10 µM is -8.37%.
On to `Cc1nn(C)c2nc(N3CCC(C(O)Cc4ccccc4)CC3)sc12` (stereo not given), for which the cytotoxicity at 10 µM was 28.2%.
For `Cc1nc(-c2cn(CCN)nn2)n(-c2ccc(C(F)(F)F)cc2)n1`, the cytotoxicity at 10 µM was -1.77%.
With `CC(C)c1nc(CN(C)Cc2cnc(N3CCOCC3)nc2)no1`, the cytotoxicity at 10 µM was determined as 10.1%.
Consider `Cc1noc(C)c1C(=O)NCc1ccc(N2CCC(C)CC2)nc1`, for which the cytotoxicity at 10 µM was 8.43%.
Regarding `Cc1cnn(CC2CN(Cc3nc4ccccc4s3)CCO2)c1` (stereo not given), the cytotoxicity at 10 µM was determined as 0.639%.
For `O=C1NCCN1C1CCCN(Cc2coc(-c3ccc(F)cc3)n2)C1` (stereo not given), the cytotoxicity at 10 µM came out at 8.63%.
As to `Cc1cccc(NC2CCN(C(=O)Nc3cccc4[nH]ccc34)CC2)n1`, the cytotoxicity at 10 µM was -6.85%.
`CCOc1ccc(CN2CCN(C(=O)c3ccc(C)n3C)CC2)cc1`: the cytotoxicity at 10 µM was 19.2%.
For the compound `CC(Cn1cccn1)NC(=O)N1CCN(Cc2cccnc2)CC1` (stereo not given), the cytotoxicity at 10 µM was -18.2%.
Consider `Cc1cc(C[C@@H]2CCC[C@H]2NCc2ccccc2F)on1`, for which the cytotoxicity at 10 µM is -6.19%.
For the compound `CC1(C)CC(N(Cc2cccnc2)Cc2cccc(F)c2)CC(C)(C)N1`, the cytotoxicity at 10 µM was -6.41%.
As for `Clc1ccc(C2(CNC3=NCCN3)CCCCC2)cc1`, the figure is 38.2%.
As to `c1cncc(-c2ccc3c(c2)C2(CC3)CCN(c3nncs3)CC2)c1`, the cytotoxicity at 10 µM turned out to be 13.1%.
`Cn1cnc(S(=O)(=O)N2C[C@H]3CN(Cc4ccccn4)C[C@H]3C2)c1`: the cytotoxicity at 10 µM amounted to 4.26%.
As to `CN(C)C(=O)[C@@]12CCO[C@@H]1CCN(Cc1ccc3c(c1)OCO3)C2`, the cytotoxicity at 10 µM stood at 0.863%.
The value for `CC(C)N1CCOCC2(CCCN(C(=O)c3cncn3C)C2)C1` (stereo not given) was -1.09%; that for `Cc1nc2c(cc1C(=O)O)CCN(CC1CC1)CC2` was -154%.
As for `CCOC(=O)[C@]12CCCN(Cc3nccs3)C[C@H]1CN(C(C)C)C2`, the figure is -8.81%; as for `COCCC1COC2(CCN(C(=O)c3ccncc3)CC2)C1` (stereo not given), -74.9%.
Turning to `COCCN1CC2(CCOCC2)c2cc(NC(=O)C3CC=CC3)ccc21`, the cytotoxicity at 10 µM is -109%.
For the compound `COCCN1CCc2cc(C(=O)NC(C)C)c(NCC(C)C)nc2CC1`, the cytotoxicity at 10 µM is -163%.
On to `c1ccc(COC[C@@H]2CCC[C@]23CN(Cc2nccs2)CCO3)nc1`, for which the cytotoxicity at 10 µM was -65.4%.
The value for `O=C1CC2(CCCCN2C(=O)c2ccco2)CN1c1cccnc1` (stereo not given) was -1.69%; that for `CC1=N[C@@]2(CC[C@@H]3CN(CC4CC4)C[C@@H]32)C(=O)N1CC(C)C` was -84%; that for `c1cc(CNCc2ccc(-n3cncn3)nc2)cc(OC2CCCC2)c1` was 2.3%.
As to `CCOCCN1CCN(C=C2NN=C(c3occc3C)O2)CC1CC` (stereo not given), the cytotoxicity at 10 µM was -50.3%.
Take `Cc1[nH]n(C)c2nc(=O)cc(C(F)(F)C(F)(F)F)c1-2`: the cytotoxicity at 10 µM is -2.22%.
With `NC1CCC(Nc2nccc(CCC(F)(F)F)n2)CC1` (stereo not given), the cytotoxicity at 10 µM was -15%.

Values taken from ChEMBL document CHEMBL4513216, “Probing the Open Global Health Chemical Diversity Library for Multistage-Active Starting Points for Next-Generation Antimalarials” (ACS Infect Dis, 2020).
